Source: ChEMBL document CHEMBL2380254, “Optimization of tocotrienols as antiproliferative and antimigratory leads” (Eur J Med Chem, 2013)

Experiments:
OVCAR-8 = assay: Growth inhibition of human OVCAR8 cells assessed as cell growth at 10 uM after 48 hrs by sulforhodamine B assay; assay type: functional; settings: OVCAR-8, 48 h, read-out: Activity
In short: (§1)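 Single-dose NCI-60 screen: adherent cells in RPMI 1640 with 5% FBS were exposed to 10 µM for 48 h at 37 °C after a 24 h preincubation. They were fixed in situ with cold TCA (10% final), stained with 0.4% SRB in 1% acetic acid, solubilized in 10 mM Tris base, and read at 515 nm. Percent growth was taken relative to time-zero and control plates.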

NCI-H522 = assay: Growth inhibition of human NCI-H522 cells after 48 hrs by sulforhodamine B assay; assay type: functional; settings: NCI-H522, 48 h
In short: (§2)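 NCI-60 panel cells grown in RPMI 1640 with 5% FBS and 2 mM L-glutamine, seeded at 5000–40,000 cells/well and preincubated 24 h. Five 10-fold dilutions (0.001–100 µM) from DMSO stocks were added for 48 h at 37 °C. Adherent cells were fixed with cold TCA (10% final) for 60 min at 4 °C, stained with 0.4% SRB, and read at 515 nm. GI50 was set where 100×(T−T0)/(C−T0)=50.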

BT-549 = assay: Growth inhibition of human BT549 cells assessed as cell growth at 10 uM after 48 hrs by sulforhodamine B assay; assay type: functional; settings: BT-549, 48 h, read-out: Activity
In short: (§3)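 NCI-60 single-dose screen at 10 µM: cells in RPMI 1640 with 5% FBS, preincubated 24 h, then exposed 48 h at 37 °C. TCA fixation (16% final for suspension cells), SRB staining, absorbance 515 nm. Percent growth relative to time-zero and untreated control plates; negative values indicate cell kill.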

A549 = assay: Growth inhibition of human A549/ATCC cells assessed as cell growth at 10 uM after 48 hrs by sulforhodamine B assay; assay type: functional; settings: A549, 48 h, read-out: Activity; in short: as §3
MDA-MB-231 [1] = assay: Antiproliferative activity against human MDA-MB-231 cells by MTT assay; assay type: functional, cell-based
In short: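 Cells plated at 8 × 10^3/well (MDA-MB-231) or 10^4/well (MCF7) in 96-well plates. Compounds fed in media with 5% FBS (MDA-MB-231) or 1% FBS (MCF7). MTT read-out of viable cells.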

MDA-MB-435 [2] = assay: Growth inhibition of human MDA-MB-435 cells after 48 hrs by sulforhodamine B assay; assay type: functional; settings: MDA-MB-435, 48 h; in short: as §2
[3] = Growth inhibition of human Hs 578T cells after 48 hrs by sulforhodamine B assay; assay type: functional
In short: (§4)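 NCI-60 screen: cells in RPMI 1640 with 5% FBS and 2 mM glutamine, 5000–40,000 cells/well, preincubated 24 h. Five concentrations (10-fold dilutions; 100 to 0.001 µM) applied for 48 h at 37 °C. TCA fixation, SRB stain, absorbance at 515 nm. Time-zero plates included; GI50 where 100×(T−T0)/(C−T0)=50.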

UO-31 [4] = assay: Growth inhibition of human UO31 cells assessed as cell growth at 10 uM after 48 hrs by sulforhodamine B assay; assay type: functional; settings: UO-31, 48 h, read-out: Activity
In short: (§5)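 Single-dose NCI-60 test at 10 µM. Cells were grown in RPMI 1640 with 5% FBS and 2 mM L-glutamine, preincubated 24 h, with T0 plates TCA-fixed. Exposure was 48 h at 37 °C, 5% CO2. Cells were fixed with cold TCA (final 10%, 4 °C, 60 min), stained with SRB and read at 515 nm. Percent growth was taken relative to T0 and untreated control; negative values denote cell kill.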

[5] = Growth inhibition of human HCC2998 cells after 48 hrs by sulforhodamine B assay; assay type: functional; settings: HCC 2998, 48 h; in short: as §4
SW-620 = assay: Growth inhibition of human SW620 cells assessed as cell growth at 10 uM after 48 hrs by sulforhodamine B assay; assay type: functional; settings: SW-620, 48 h, read-out: Activity; in short: as §5
HOP-92 = assay: Growth inhibition of human HOP92 cells assessed as cell growth at 10 uM after 48 hrs by sulforhodamine B assay; assay type: functional; settings: HOP-92, 48 h, read-out: Activity; in short: as §3
M14 [6] = assay: Growth inhibition of human M14 cells after 48 hrs by sulforhodamine B assay; assay type: functional; settings: M14, 48 h; in short: as §4
MDA-MB-468 = assay: Growth inhibition of human MDA-MB-468 cells after 48 hrs by sulforhodamine B assay; assay type: functional; settings: MDA-MB-468, 48 h; in short: as §2
UO-31 [7] = assay: Growth inhibition of human UO31 cells after 48 hrs by sulforhodamine B assay; assay type: functional; settings: UO-31, 48 h
In short: (§6)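 NCI-60 five-dose screen. Cells were grown in RPMI 1640 with 5% FBS and 2 mM L-glutamine, plated at 5000–40,000 cells/well and incubated 24 h before dosing, with T0 plates TCA-fixed. DMSO stocks were diluted to doses of […] and exposed 48 h at 37 °C, 5% CO2. Cells were fixed with cold TCA (final 10%, 60 min, 4 °C), stained with 0.4% SRB in 1% acetic acid for 10 min, solubilized in 10 mM trizma base and read at 515 nm. GI50 is where 100×(T−T0)/(C−T0)=50.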

COLO 205 = assay: Growth inhibition of human COLO205 cells assessed as cell growth at 10 uM after 48 hrs by sulforhodamine B assay; assay type: functional; settings: COLO 205, 48 h, read-out: Activity; in short: as §3
NCI-H23 = assay: Growth inhibition of human NCI-H23 cells assessed as cell growth at 10 uM after 48 hrs by sulforhodamine B assay; assay type: functional; settings: NCI-H23, 48 h, read-out: Activity; in short: as §1
[8] = Growth inhibition of human EKVX cells after 48 hrs by sulforhodamine B assay; assay type: functional; in short: as §4
MDA-MB-435 [9] = assay: Growth inhibition of human MDA-MB-435 cells assessed as cell growth at 10 uM after 48 hrs by sulforhodamine B assay; assay type: functional; settings: MDA-MB-435, 48 h, read-out: Activity; in short: as §1
SN12C = assay: Growth inhibition of human SN12C cells assessed as cell growth at 10 uM after 48 hrs by sulforhodamine B assay; assay type: functional; settings: read-out: Activity; in short: as §5
HT-29 = assay: Growth inhibition of human HT-29 cells assessed as cell growth at 10 uM after 48 hrs by sulforhodamine B assay; assay type: functional; settings: HT-29, 48 h, read-out: Activity; in short: as §3
CAKI-1 = assay: Growth inhibition of human CAKI-1 cells after 48 hrs by sulforhodamine B assay; assay type: functional; settings: CAKI-1, 48 h; in short: as §4
MDA-MB-231 [10] = assay: Growth inhibition of human MDA-MB-231 cells after 48 hrs by sulforhodamine B assay; assay type: functional; settings: MDA-MB-231, 48 h; in short: as §2
M14 [11] = assay: Growth inhibition of human M14 cells assessed as cell growth at 10 uM after 48 hrs by sulforhodamine B assay; assay type: functional; settings: M14, 48 h, read-out: Activity; in short: as §3
SF-268 = assay: Growth inhibition of human SF268 cells assessed as cell growth at 10 uM after 48 hrs by sulforhodamine B assay; assay type: functional; settings: SF-268, 48 h, read-out: Activity; in short: as §1
HOP-62 = assay: Growth inhibition of human HOP62 cells after 48 hrs by sulforhodamine B assay; assay type: functional; settings: HOP-62, 48 h; in short: as §4
TK-10 = assay: Growth inhibition of human TK10 cells after 48 hrs by sulforhodamine B assay; assay type: functional; settings: TK-10, 48 h; in short: as §6

Structure (SMILES) | growth at 10 µM (OVCAR-8) [%] | GI50 (NCI-H522) [µM] | growth at 10 µM (BT-549) [%] | growth at 10 µM (A549) [%] | GI50 (MDA-MB-435 [2]) [µM] | GI50 [3] [µM] | growth at 10 µM (UO-31 [4]) [%] | GI50 [5] [µM] | growth at 10 µM (SW-620) [%] | GI50 (M14 [6]) [µM] | GI50 (MDA-MB-468) [µM] | GI50 (UO-31 [7]) [µM] | growth at 10 µM (COLO 205) [%] | growth at 10 µM (NCI-H23) [%] | GI50 [8] [µM] | growth at 10 µM (MDA-MB-435 [9]) [%] | growth at 10 µM (SN12C) [%] | growth at 10 µM (HT-29) [%] | GI50 (CAKI-1) [µM] | GI50 (MDA-MB-231 [10]) [µM] | further results
CC(C)=CCC/C(C)=C/CC/C(C)=C/CC[C@]1(C)CCc2c3c(c(C)c(C)c2O1)OCN(CCCCCO)C3 | 69 | 7.08 | 114 | 80.3 | 5.8 | 7.26 | 64.6 | 2.53 | -18.6 | 6.63 | 4.14 | 4.64 | 68.7 | 94.5 | 6.08 | 35.5 | 78.5 | 55.1 | 5.33 | 5.87 | IC50 (MDA-MB-231 [1]): > 50 µM; growth at 10 µM (HOP-92): 63.4%; growth at 10 µM (M14 [11]): 107%; growth at 10 µM (SF-268): 75.9%; GI50 (HOP-62): 5.9 µM; GI50 (TK-10): 5.98 µM
CC(C)=CCC/C(C)=C/CC/C(C)=C/CC[C@]1(C)CCc2c3c(cc(C)c2O1)OCN(C1CCN(Cc2ccccc2)CC1)C3 | -85.8 | 1.81 | 109 | 49.6 | 1.2 | 1.51 | 57.8 | 0.626 | 100 | 1.89 | 1.41 | 1.51 | -36.5 | 38.7 | 1.69 | 3.07 | 1.77 | 22.7 | 1.6 | 1.63 | growth at 10 µM (HOP-92): 37.4%; growth at 10 µM (M14 [11]): 50.1%; growth at 10 µM (SF-268): 12.9%; GI50 (HOP-62): 1.82 µM; GI50 (TK-10): 1.71 µM
CC(C)=CCC/C(C)=C/CC/C(C)=C/CC[C@]1(C)CCc2c3c(cc(C)c2O1)OCN(CCc1ccc(O)cc1)C3 | -74.3 | 5.32 | 105 | 76.6 | 4.54 | 6.29 | 52.1 | 1.71 | -95.2 | 6.66 | 1.55 | 4.42 | -69.9 | 27.2 | 6.13 | -53.1 | 65.6 | 18.6 | 5.31 | 4.65 | IC50 (MDA-MB-231 [1]): > 5 µM; growth at 10 µM (HOP-92): 69.1%; growth at 10 µM (M14 [11]): 9.79%; growth at 10 µM (SF-268): 18.2%; GI50 (HOP-62): 5.66 µM; GI50 (TK-10): 5.56 µM
COc1ccc(CCN2COc3cc(C)c4c(c3C2)CC[C@@](C)(CC/C=C(\C)CC/C=C(\C)CCC=C(C)C)O4)cc1OC | -70.7 | 2.08 | 105 | 58.4 | 1.66 | 2.3 | 51.2 | 1.48 | -98.1 | 1.79 | 1.46 | 1.63 | -72.5 | 50.7 | 2.69 | -51.1 | 37 | 0.54 | 3.95 | 1.94 | growth at 10 µM (HOP-92): 32.7%; growth at 10 µM (M14 [11]): -19.5%; growth at 10 µM (SF-268): -75.2%; GI50 (HOP-62): 1.76 µM; GI50 (TK-10): 3.08 µM
CC(C)=CCC/C(C)=C/CC/C(C)=C/CC[C@]1(C)CCc2c3c(c(C)c(C)c2O1)OCN(CCCCO)C3 | 87.3 | > 10 | 104 | 70 | 4.68 | > 10 | 50.7 | 1.84 | -16.1 | 5.99 | 2.53 | 8.83 | -16 | 93.5 | > 10 | 53.9 | 76.8 | 54.4 | > 10 | 2.34 | IC50 (MDA-MB-231 [1]): 13.8 µM; growth at 10 µM (M14 [11]): 65.4%; growth at 10 µM (SF-268): 75.2%; GI50 (HOP-62): 5.95 µM; GI50 (TK-10): > 10 µM
